Reference: ChEMBL document CHEMBL4138271, “Crystal Structures and Human Leukemia Cell Apoptosis Inducible Activities of Parthenolide Analogues Isolated from Piptocoma rufescens” (J Nat Prod, 2018)
The source made the active and inactive calls. No cut-off for these calls is given here.

What was measured:
HT-29 = test: Cytotoxicity against human HT-29 cells after 72 hrs by MTS assay; type: functional, cell-based; conditions: HT-29, 72 h
MOLM-13 [1] = test: Induction of apoptosis in human MOLM13 cells assessed as necrotic cells at 3 uM after 24 hrs by Annexin-V FITC/7-AAD staining based flow cytometric method (reference value: 0%); type: functional
MOLM-13 [2] = test: Induction of apoptosis in human MOLM13 cells assessed as late apoptotic cells at 6 uM after 24 hrs by Annexin-V FITC/7-AAD staining based flow cytometric method (reference value: 1.43%); type: functional
EOL1 [3] = test: Induction of apoptosis in human EOL-1 cells assessed as necrotic cells at 3 uM after 24 hrs by Annexin-V FITC/7-AAD staining based flow cytometric method (reference value: 0.032%); type: functional
MOLM-13 [4] = test: Induction of apoptosis in human MOLM13 cells assessed as live cells at 6 uM after 24 hrs by Annexin-V FITC/7-AAD staining based flow cytometric method (reference value: 86.8%); type: functional
EOL1 [5] = test: Cytotoxicity against human EOL-1 cells after 72 hrs by MTS assay; type: functional, cell-based; conditions: EOL1, 72 h
EOL1 [6] = test: Induction of apoptosis in human EOL-1 cells assessed as late apoptotic cells at 6 uM after 24 hrs by Annexin-V FITC/7-AAD staining based flow cytometric method (reference value: 0.535%); type: functional
EOL1 [7] = test: Induction of apoptosis in human EOL-1 cells assessed as live cells at 3 uM after 24 hrs by Annexin-V FITC/7-AAD staining based flow cytometric method (reference value: 97.5%); type: functional
MOLM-13 [8] = test: Induction of apoptosis in human MOLM13 cells assessed as early apoptotic cells at 6 uM after 24 hrs by Annexin-V FITC/7-AAD staining based flow cytometric method (reference value: 11.8%); type: functional
EOL1 [9] = test: Induction of apoptosis in human EOL-1 cells assessed as late apoptotic cells at 12 uM after 24 hrs by Annexin-V FITC/7-AAD staining based flow cytometric method (reference value: 0.535%); type: functional
MOLM-13 [10] = test: Induction of apoptosis in human MOLM13 cells assessed as late apoptotic cells at 12 uM after 24 hrs by Annexin-V FITC/7-AAD staining based flow cytometric method (reference value: 1.43%); type: functional
EOL1 [11] = test: Induction of apoptosis in human EOL-1 cells assessed as early apoptotic cells at 12 uM after 24 hrs by Annexin-V FITC/7-AAD staining based flow cytometric method (reference value: 1.94%); type: functional
MOLM-13 [12] = test: Induction of apoptosis in human MOLM13 cells assessed as live cells at 12 uM after 24 hrs by Annexin-V FITC/7-AAD staining based flow cytometric method (reference value: 86.8%); type: functional
MOLM-13 [13] = test: Cytotoxicity against human MOLM13 cells after 72 hrs by MTS assay; type: functional, cell-based; conditions: MOLM-13, 72 h
EOL1 [14] = test: Induction of apoptosis in human EOL-1 cells assessed as necrotic cells at 12 uM after 24 hrs by Annexin-V FITC/7-AAD staining based flow cytometric method (reference value: 0.032%); type: functional
EOL1 [15] = test: Induction of apoptosis in human EOL-1 cells assessed as caspase-3 activation at 10 uM after 72 hrs by immunoblotting analysis; type: functional, cell-based
Summary of the method: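 EOL-1 cells (RPMI 1640, 10% FBS, 37 °C, 5% CO2) exposed 72 h; compounds at 10 μM, PKC412 at 10 nM. Harvested, PBS-washed, lysed in hypertonic NP-40 buffer with protease/phosphatase inhibitors; SDS-PAGE, PVDF transfer, rabbit monoclonal cleaved caspase-3 (Asp175) antibody 12 h, secondary 1 h, chemiluminescent detection; β-actin loading control. Representative blots of three independent experiments.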

EOL1 [16] = test: Induction of apoptosis in human EOL-1 cells assessed as early apoptotic cells at 3 uM after 24 hrs by Annexin-V FITC/7-AAD staining based flow cytometric method (reference value: 1.94%); type: functional
EOL1 [17] = test: Induction of apoptosis in human EOL-1 cells assessed as necrotic cells at 6 uM after 24 hrs by Annexin-V FITC/7-AAD staining based flow cytometric method (reference value: 0.032%); type: functional
MOLM-13 [18] = test: Induction of apoptosis in human MOLM13 cells assessed as early apoptotic cells at 3 uM after 24 hrs by Annexin-V FITC/7-AAD staining based flow cytometric method (reference value: 11.8%); type: functional
EOL1 [19] = test: Induction of apoptosis in human EOL-1 cells assessed as early apoptotic cells at 6 uM after 24 hrs by Annexin-V FITC/7-AAD staining based flow cytometric method (reference value: 1.94%); type: functional
MOLM-13 [20] = test: Induction of apoptosis in human MOLM13 cells assessed as late apoptotic cells at 3 uM after 24 hrs by Annexin-V FITC/7-AAD staining based flow cytometric method (reference value: 1.43%); type: functional
EOL1 [21] = test: Induction of apoptosis in human EOL-1 cells assessed as live cells at 12 uM after 24 hrs by Annexin-V FITC/7-AAD staining based flow cytometric method (reference value: 97.5%); type: functional
MOLM-13 [22] = test: Induction of apoptosis in human MOLM13 cells assessed as early apoptotic cells at 12 uM after 24 hrs by Annexin-V FITC/7-AAD staining based flow cytometric method (reference value: 11.8%); type: functional
MOLM-13 [23] = test: Synergistic antileukemic activity against human MOLM13 cells assessed as concentration required for <= 75% cell survival after 72 hrs in presence of midostaurin by CellTiter 96 AQueous One solution cell proliferation assay; type: functional
MOLM-13 [24] = test: Induction of apoptosis in human MOLM13 cells assessed as live cells at 3 uM after 24 hrs by Annexin-V FITC/7-AAD staining based flow cytometric method (reference value: 86.8%); type: functional
EOL1 [25] = test: Induction of apoptosis in human EOL-1 cells assessed as live cells at 6 uM after 24 hrs by Annexin-V FITC/7-AAD staining based flow cytometric method (reference value: 97.5%); type: functional
EOL1 [26] = test: Synergistic antileukemic activity against human EOL-1 cells assessed as concentration required for <= 75% cell survival after 72 hrs in presence of midostaurin by CellTiter 96 AQueous One solution cell proliferation assay; type: functional
MOLM-13 [27] = test: Induction of apoptosis in human MOLM13 cells assessed as necrotic cells at 12 uM after 24 hrs by Annexin-V FITC/7-AAD staining based flow cytometric method (reference value: 0%); type: functional
EOL1 [28] = test: Induction of apoptosis in human EOL-1 cells assessed as late apoptotic cells at 3 uM after 24 hrs by Annexin-V FITC/7-AAD staining based flow cytometric method (reference value: 0.535%); type: functional
[29] = molecular target: Transcription factor p65 (Homo sapiens) (UniProt Q04206); test: Inhibition of NFkappaB p65 in human MOLM13 cells at 10 uM after 72 hrs by immunoblotting method; type: cell-based
Summary of the method: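 MOLM-13 or EOL-1 cells treated 72 h at 10 μM. Cells washed in ice-cold PBS and lysed in hypertonic NP-40 buffer (10 mM HEPES pH 7.5, 0.5 M NaCl) with protease/phosphatase inhibitors. Protein measured by BCA; SDS-PAGE onto PVDF. Probed 12 h with rabbit monoclonal NF-κB-p65 antibody, goat β-actin as loading control, then chemiluminescence. Blots representative of three independent experiments.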

MOLM-13 [30] = test: Induction of apoptosis in human MOLM13 cells assessed as caspase-3 activation at 10 uM after 72 hrs by immunoblotting analysis; type: functional, cell-based
Summary of the method: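 MOLM-13 cells treated 72 h with test compounds at 10 μM or PKC412 at 10 nM. Cells washed in ice-cold PBS, lysed at 10^8 cells/mL in NP-40 hypertonic buffer (pH 7.5) with protease/phosphatase inhibitors, then run on SDS-PAGE and PVDF. Blots probed 12 h with rabbit monoclonal cleaved caspase-3 (Asp175), β-actin as loading control. Representative of three independent experiments.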

MOLM-13 [31] = test: Induction of apoptosis in human MOLM13 cells assessed as necrotic cells at 6 uM after 24 hrs by Annexin-V FITC/7-AAD staining based flow cytometric method (reference value: 0%); type: functional

Transcription factor p65 (Homo sapiens), sequence (Q04206 whole entry): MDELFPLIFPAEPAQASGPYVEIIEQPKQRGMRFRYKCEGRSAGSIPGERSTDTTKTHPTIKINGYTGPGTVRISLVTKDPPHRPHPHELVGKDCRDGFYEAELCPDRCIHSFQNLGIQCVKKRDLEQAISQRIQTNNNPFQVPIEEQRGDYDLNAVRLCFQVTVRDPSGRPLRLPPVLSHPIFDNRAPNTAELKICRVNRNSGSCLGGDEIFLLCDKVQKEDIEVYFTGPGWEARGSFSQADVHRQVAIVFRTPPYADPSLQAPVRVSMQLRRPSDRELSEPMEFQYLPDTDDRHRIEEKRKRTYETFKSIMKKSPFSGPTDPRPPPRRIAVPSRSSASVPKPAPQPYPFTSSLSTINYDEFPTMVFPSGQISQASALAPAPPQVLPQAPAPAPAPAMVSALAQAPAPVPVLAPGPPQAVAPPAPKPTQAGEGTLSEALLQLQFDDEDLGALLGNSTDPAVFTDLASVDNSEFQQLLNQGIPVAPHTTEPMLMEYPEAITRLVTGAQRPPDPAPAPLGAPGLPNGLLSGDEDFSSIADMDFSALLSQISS

C=C1C(=O)O[C@@H]2C[C@@H](C)CCC(=O)[C@](C)(OC(C)=O)C[C@H](OC(=O)/C(C)=C\C)[C@@H]12
IC50 (HT-29): 3 µM | Activity (MOLM-13 [1]): 0.056% | Activity (MOLM-13 [2]): 1.19% | Activity (EOL1 [3]): 0.043% | Activity (MOLM-13 [4]): 93.6% | IC50 (EOL1 [5]): 8 µM | Activity (EOL1 [6]): 0.545% | Activity (EOL1 [7]): 97.9% | Activity (MOLM-13 [8]): 4.87% | Activity (EOL1 [9]): 4.7% | Activity (MOLM-13 [10]): 39.7% | Activity (EOL1 [11]): 1.4% | Activity (MOLM-13 [12]): 36.6% | IC50 (MOLM-13 [13]): 10 µM | Activity (EOL1 [14]): 0.497% | Activity (EOL1 [15]): Active | Activity (EOL1 [16]): 1.64% | Activity (EOL1 [17]): 0.096% | Activity (MOLM-13 [18]): 4.46% | Activity (EOL1 [19]): 1.66% | Activity (MOLM-13 [20]): 0.817% | Activity (EOL1 [21]): 93.4% | Activity (MOLM-13 [22]): 6.8% | Activity (MOLM-13 [23]): 4.9 µM | Activity (MOLM-13 [24]): 94.7% | Activity (EOL1 [25]): 97.7% | Activity (EOL1 [26]): 2.5 µM | Activity (MOLM-13 [27]): 16.9% | Activity (EOL1 [28]): 0.417% | inhibition [29]: Active | Activity (MOLM-13 [30]): Active | Activity (MOLM-13 [31]): 0.314%
